{"source": "ChEMBL document CHEMBL5705905", "about": "“Pharmacological targeting of kinases MST1 and MST2 augments tissue repair and regeneration” (Sci Transl Med, 2016)", "key": {"[1]": {"biological_target": "Mitogen-activated protein kinase 11 (Homo sapiens) (UniProt Q15759)", "experiment": "Inhibition of P38beta (unknown origin) assessed as remaining activity at 1 uM by Kinome scan method relative to control"}, "[2]": {"biological_target": "Receptor-type tyrosine-protein kinase FLT3 (Homo sapiens) (UniProt P36888)", "experiment": "Inhibition of FLT3 (unknown origin) assessed as remaining activity at 1 uM by Kinome scan method relative to control"}, "[3]": {"experiment": "Tmax in male Sprague-Dawley rat at 10 mg/kg, po measured for 24 hrs by LC-MS/MS analysis", "type": "ADME, organism-based", "conditions": "in vivo"}, "[4]": {"biological_target": "Serine/threonine-protein kinase Nek2 (Homo sapiens) (UniProt P51955)", "experiment": "Inhibition of NEK2 (unknown origin) assessed as remaining activity at 1 uM by Kinome scan method relative to control"}, "[5]": {"biological_target": "Aurora kinase C (Homo sapiens) (UniProt Q9UQB9)", "sequence (Q9UQB9 whole entry)": "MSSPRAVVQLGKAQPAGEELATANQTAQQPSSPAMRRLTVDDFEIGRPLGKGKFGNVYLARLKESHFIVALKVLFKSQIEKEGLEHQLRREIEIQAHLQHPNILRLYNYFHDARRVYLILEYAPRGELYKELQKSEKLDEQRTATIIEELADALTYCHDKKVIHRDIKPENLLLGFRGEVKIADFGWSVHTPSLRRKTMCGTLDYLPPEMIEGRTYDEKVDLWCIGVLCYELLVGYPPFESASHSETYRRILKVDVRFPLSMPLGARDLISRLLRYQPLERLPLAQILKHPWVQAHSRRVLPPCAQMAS", "experiment": "Inhibition of AURKC (unknown origin) assessed as remaining activity at 1 uM by Kinome scan method relative to control", "summary_of_the_method": "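KINOMEscan active-site-dependent competition-binding panel of 468 kinases, compound at 1 μM from a DMSO stock. Result reported as ctrl% = (test signal − positive control signal)/(negative control signal − positive control signal) × 100. The negative control is DMSO (100%) and the positive control is a control compound (0%). Lower ctrl% means tighter binding.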"}, "[6]": {"biological_target": "Mitogen-activated protein kinase kinase kinase 2 (Homo sapiens, UniProt Q9Y2U5)", "experiment": "Inhibition of MAP3K2 (unknown origin) in presence of ATP by enzymatic assay"}, "[7]": {"biological_target": "T1, Serine/threonine-protein kinase 3 (Homo sapiens, UniProt Q13188)", "T1 sequence (Q13188 whole entry)": "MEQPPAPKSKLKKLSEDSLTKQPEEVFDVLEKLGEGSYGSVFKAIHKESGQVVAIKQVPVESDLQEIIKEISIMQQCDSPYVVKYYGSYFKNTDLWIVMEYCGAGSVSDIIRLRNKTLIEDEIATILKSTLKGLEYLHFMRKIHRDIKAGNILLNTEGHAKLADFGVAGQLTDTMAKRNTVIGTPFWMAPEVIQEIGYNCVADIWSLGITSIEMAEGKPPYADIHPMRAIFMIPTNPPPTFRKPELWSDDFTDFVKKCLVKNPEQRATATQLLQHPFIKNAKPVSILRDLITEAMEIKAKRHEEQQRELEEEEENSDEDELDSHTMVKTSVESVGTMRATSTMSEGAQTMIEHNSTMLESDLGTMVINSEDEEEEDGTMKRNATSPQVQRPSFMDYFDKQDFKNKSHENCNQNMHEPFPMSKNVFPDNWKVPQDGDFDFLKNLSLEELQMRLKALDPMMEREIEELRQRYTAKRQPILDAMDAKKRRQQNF", "experiment": "Inhibition of recombinant His-tagged full-length MST2 (unknown origin) expressing in Escherichia coli assessed as MOB1a phosphorylation level incubated for 30 min in the presence of 300 uM ATP by immunoblot analysis"}, "[8]": {"system": "Tyrosine-protein kinase ABL1 (Homo sapiens), P00519 [T315I]", "experiment": "Inhibition of ABL1 T315I mutant (unknown origin) assessed as remaining activity at 1 uM by Kinome scan method relative to control", "summary_of_the_method": "(§1)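 Active-site-dependent competition-binding (KINOMEscan) panel of 468 kinases, test compound at 1 μM (from a 10 mM DMSO stock). Read-out is ctrl% = (test signal − positive control signal)/(negative control signal − positive control signal) × 100. DMSO is the negative control (100%) and a control compound is the positive control (0%). Lower ctrl% means tighter binding.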"}, "[9]": {"biological_target": "Serine/threonine-protein kinase 32A (Homo sapiens) (UniProt Q8WU08)", "experiment": "Inhibition of YANK1 (unknown origin) assessed as remaining activity at 1 uM by Kinome scan method relative to control"}, "[10]": {"biological_target": "Activin receptor type-1 (Homo sapiens) (UniProt Q04771)", "experiment": "Inhibition of ACVR1 (unknown origin) assessed as remaining activity at 1 uM by Kinome scan method relative to control", "summary_of_the_method": "as §1"}, "[11]": {"biological_target": "Protein-tyrosine kinase 6 (Homo sapiens) (UniProt Q13882)", "experiment": "Inhibition of BRK (unknown origin) assessed as remaining activity at 1 uM by Kinome scan method relative to control", "summary_of_the_method": "as §1"}, "[12]": {"biological_target": "Serine/threonine-protein kinase TAO2 (Homo sapiens, UniProt Q9UL54)", "sequence (Q9UL54 whole entry)": "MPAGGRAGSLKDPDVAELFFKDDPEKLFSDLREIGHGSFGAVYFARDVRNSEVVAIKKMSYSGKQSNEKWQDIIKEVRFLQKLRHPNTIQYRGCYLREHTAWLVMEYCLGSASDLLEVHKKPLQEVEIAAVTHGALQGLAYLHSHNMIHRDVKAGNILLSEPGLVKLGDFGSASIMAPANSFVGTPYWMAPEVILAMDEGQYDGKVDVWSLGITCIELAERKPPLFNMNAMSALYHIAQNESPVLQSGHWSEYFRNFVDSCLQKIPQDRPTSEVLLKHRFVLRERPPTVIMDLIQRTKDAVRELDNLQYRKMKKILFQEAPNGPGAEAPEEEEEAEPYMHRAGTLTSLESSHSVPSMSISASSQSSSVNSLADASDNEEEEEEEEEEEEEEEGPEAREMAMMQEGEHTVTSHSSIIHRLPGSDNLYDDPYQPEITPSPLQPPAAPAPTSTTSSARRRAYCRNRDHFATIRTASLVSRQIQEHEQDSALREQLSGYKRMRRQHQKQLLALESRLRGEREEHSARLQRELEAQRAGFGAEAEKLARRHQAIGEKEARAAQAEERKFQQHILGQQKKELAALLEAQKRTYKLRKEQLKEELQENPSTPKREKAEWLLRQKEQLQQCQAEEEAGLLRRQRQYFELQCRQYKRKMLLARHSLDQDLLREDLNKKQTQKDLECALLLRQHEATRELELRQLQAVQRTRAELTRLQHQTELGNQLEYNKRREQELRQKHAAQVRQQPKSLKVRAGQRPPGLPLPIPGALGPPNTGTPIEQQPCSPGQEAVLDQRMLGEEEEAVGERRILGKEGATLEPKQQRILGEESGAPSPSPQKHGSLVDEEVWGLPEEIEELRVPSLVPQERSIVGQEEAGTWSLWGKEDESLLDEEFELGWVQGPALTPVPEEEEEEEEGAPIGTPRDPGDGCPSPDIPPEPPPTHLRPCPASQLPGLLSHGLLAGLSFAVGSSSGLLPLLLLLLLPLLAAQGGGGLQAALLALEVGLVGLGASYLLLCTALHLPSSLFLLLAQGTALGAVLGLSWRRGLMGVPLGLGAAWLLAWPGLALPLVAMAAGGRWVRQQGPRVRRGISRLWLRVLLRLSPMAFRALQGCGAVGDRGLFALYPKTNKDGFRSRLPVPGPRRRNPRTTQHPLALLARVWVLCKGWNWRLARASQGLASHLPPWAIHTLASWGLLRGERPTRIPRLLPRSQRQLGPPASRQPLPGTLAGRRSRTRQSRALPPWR", "experiment": "Inhibition of TAOK2 (unknown origin) in presence of ATP by enzymatic assay"}, "[13]": {"biological_target": "High affinity nerve growth factor receptor (Homo sapiens) (UniProt P04629)", "experiment": "Inhibition of TRKA (unknown origin) assessed as remaining activity at 1 uM by Kinome scan method relative to control"}, "[14]": {"biological_target": "Dual specificity protein kinase CLK4 (Homo sapiens) (UniProt Q9HAZ1)", "experiment": "Inhibition of CLK4 (unknown origin) assessed as remaining activity at 1 uM by Kinome scan method relative to control", "summary_of_the_method": "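Active-site-dependent competition-binding profiling (KINOMEscan) at 1 μM against a 468-kinase panel; compound supplied from a 10 mM DMSO stock. Read-out is ctrl% = (test signal − positive control signal)/(negative control signal − positive control signal) × 100. DMSO is the negative control (100%) and a control compound the positive control (0%). Lower ctrl% means tighter binding.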"}, "[15]": {"biological_target": "Mitogen-activated protein kinase kinase kinase kinase 1 (Homo sapiens) (UniProt Q92918)", "experiment": "Inhibition of HPK1 (unknown origin) assessed as remaining activity at 1 uM by Kinome scan method relative to control"}, "[16]": {"system": "Epidermal growth factor receptor (Homo sapiens), P00533 [G719C]", "experiment": "Inhibition of EGFR G719C mutant (unknown origin) assessed as remaining activity at 1 uM by Kinome scan method relative to control"}, "[17]": {"system": "Phosphatidylinositol 4,5-bisphosphate 3-kinase catalytic subunit alpha isoform (Homo sapiens), P42336 [C420R]", "sequence (P42336 whole entry C420R, canonical isoform)": "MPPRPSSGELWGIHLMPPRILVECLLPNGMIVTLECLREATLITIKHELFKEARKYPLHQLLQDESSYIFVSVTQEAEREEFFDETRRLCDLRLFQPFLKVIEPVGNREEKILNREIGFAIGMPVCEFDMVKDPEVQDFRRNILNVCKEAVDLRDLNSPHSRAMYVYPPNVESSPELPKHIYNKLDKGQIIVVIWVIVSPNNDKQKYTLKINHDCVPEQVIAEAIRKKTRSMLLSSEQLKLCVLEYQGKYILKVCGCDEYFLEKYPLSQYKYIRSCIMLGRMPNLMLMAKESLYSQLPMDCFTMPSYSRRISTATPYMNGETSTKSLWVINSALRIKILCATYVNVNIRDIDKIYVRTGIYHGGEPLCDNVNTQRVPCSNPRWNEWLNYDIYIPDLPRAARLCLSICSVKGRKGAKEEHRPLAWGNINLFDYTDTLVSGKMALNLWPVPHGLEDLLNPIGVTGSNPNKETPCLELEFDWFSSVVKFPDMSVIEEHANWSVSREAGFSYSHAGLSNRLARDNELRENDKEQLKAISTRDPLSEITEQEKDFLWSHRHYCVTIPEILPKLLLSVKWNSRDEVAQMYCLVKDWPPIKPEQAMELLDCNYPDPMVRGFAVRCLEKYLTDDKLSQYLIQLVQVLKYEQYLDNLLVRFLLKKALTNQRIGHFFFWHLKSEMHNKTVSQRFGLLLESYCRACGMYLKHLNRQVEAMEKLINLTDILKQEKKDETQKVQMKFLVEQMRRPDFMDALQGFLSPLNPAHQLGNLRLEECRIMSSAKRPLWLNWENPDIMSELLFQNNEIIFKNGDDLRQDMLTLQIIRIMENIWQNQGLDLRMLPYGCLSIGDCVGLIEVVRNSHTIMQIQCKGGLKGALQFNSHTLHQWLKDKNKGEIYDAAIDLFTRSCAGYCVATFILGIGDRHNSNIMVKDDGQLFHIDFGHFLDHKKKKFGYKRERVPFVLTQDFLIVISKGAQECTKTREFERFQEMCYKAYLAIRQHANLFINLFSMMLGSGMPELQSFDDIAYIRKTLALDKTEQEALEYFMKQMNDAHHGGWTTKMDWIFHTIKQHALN", "experiment": "Inhibition of PIK3CA C420R mutant (unknown origin) assessed as remaining activity at 1 uM by Kinome scan method relative to control"}, "[18]": {"biological_target": "Serine/threonine-protein kinase MAK (Homo sapiens) (UniProt P20794)", "sequence (P20794 whole entry)": "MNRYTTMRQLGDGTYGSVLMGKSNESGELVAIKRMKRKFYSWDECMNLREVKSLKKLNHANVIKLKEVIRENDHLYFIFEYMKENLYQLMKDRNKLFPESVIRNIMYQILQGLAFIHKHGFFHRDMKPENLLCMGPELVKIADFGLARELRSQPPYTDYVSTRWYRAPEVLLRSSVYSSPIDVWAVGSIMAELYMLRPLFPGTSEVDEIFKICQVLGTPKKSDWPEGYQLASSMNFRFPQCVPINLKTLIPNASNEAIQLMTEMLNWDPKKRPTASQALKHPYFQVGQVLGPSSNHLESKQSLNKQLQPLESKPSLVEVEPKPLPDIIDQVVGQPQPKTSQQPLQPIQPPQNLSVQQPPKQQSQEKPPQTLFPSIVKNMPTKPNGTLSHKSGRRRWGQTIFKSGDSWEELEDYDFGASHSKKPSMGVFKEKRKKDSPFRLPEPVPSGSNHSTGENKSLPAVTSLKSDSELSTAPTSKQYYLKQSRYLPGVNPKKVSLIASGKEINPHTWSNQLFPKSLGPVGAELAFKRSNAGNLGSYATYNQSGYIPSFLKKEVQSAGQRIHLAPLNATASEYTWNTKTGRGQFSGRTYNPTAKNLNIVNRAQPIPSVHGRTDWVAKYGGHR", "experiment": "Inhibition of MAK (unknown origin) assessed as remaining activity at 1 uM by Kinome scan method relative to control"}, "[19]": {"biological_target": "Mitogen-activated protein kinase kinase kinase kinase 3 (Homo sapiens) (UniProt Q8IVH8)", "sequence (Q8IVH8 whole entry)": "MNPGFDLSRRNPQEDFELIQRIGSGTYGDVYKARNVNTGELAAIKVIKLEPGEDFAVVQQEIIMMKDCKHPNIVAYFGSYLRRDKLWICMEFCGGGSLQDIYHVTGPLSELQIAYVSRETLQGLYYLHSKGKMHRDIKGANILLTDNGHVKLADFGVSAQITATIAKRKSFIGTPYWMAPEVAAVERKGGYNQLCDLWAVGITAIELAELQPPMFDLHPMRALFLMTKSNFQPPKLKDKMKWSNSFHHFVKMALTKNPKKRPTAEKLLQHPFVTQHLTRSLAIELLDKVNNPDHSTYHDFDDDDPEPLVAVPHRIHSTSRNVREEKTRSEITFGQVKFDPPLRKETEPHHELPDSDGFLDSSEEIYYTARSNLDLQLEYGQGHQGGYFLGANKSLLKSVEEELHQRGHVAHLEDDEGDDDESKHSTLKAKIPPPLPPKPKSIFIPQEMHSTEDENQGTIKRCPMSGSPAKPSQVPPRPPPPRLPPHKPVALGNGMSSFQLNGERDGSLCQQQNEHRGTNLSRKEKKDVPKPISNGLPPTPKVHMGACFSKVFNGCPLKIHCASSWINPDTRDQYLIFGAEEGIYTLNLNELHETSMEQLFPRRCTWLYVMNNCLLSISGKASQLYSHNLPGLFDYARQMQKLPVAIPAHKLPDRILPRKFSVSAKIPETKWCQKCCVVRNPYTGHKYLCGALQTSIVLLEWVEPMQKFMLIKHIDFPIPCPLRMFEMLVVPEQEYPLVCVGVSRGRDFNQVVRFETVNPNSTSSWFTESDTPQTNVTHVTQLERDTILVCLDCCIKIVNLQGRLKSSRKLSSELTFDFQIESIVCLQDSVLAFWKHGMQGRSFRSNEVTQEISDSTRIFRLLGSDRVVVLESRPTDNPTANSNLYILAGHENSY", "experiment": "Inhibition of MAP4K3 (unknown origin) assessed as remaining activity at 1 uM by Kinome scan method relative to control"}, "[20]": {"biological_target": "Mitogen-activated protein kinase kinase kinase 3 (Homo sapiens, UniProt Q99759)", "experiment": "Inhibition of MAP3K3 (unknown origin) in presence of ATP by enzymatic assay"}, "[21]": {"system": "Phosphatidylinositol 4,5-bisphosphate 3-kinase catalytic subunit alpha isoform (Homo sapiens), P42336 [Q546K]", "sequence (P42336 whole entry Q546K, canonical isoform)": "as the sequence (P42336 whole entry C420R, canonical isoform) above, with R420C, Q546K counted along it", "experiment": "Inhibition of PIK3CA Q546K mutant (unknown origin) assessed as remaining activity at 1 uM by Kinome scan method relative to control"}, "[22]": {"biological_target": "Mitogen-activated protein kinase kinase kinase kinase 5 (Homo sapiens) (UniProt Q9Y4K4)", "sequence (Q9Y4K4 whole entry, looked up)": "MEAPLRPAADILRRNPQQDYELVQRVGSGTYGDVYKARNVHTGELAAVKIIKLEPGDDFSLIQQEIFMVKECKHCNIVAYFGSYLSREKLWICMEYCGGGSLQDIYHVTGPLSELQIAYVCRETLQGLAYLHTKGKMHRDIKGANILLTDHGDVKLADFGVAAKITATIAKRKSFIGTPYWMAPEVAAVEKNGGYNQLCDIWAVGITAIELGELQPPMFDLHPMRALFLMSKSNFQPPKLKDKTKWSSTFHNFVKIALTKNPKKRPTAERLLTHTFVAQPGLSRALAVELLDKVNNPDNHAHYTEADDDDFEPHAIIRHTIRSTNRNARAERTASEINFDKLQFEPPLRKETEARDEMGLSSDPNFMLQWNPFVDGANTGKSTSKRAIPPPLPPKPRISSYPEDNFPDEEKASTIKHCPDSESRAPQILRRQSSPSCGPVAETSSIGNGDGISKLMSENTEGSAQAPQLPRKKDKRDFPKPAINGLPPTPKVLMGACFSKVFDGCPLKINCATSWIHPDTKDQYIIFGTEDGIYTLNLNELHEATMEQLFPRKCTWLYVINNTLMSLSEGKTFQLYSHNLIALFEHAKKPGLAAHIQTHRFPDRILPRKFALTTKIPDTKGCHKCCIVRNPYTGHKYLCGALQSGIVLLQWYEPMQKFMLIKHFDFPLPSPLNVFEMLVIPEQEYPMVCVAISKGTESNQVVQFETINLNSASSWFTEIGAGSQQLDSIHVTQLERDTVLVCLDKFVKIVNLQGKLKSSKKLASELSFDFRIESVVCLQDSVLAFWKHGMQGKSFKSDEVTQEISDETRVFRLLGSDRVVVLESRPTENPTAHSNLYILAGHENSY", "experiment": "Inhibition of MAP4K5 (unknown origin) assessed as remaining activity at 1 uM by Kinome scan method relative to control"}, "[23]": {"experiment": "Binding affinity to phosphorylated ABL1 T315I mutant (unknown origin) assessed as dissociation constant", "design": "species or system Homo sapiens"}, "[24]": {"biological_target": "Serine/threonine-protein kinase ULK2 (Homo sapiens, UniProt Q8IYT8)", "experiment": "Inhibition of ULK2 (unknown origin) in presence of ATP by enzymatic assay"}}, "data": [{"smiles": "CN1C(=O)c2sccc2N(C)c2nc(Nc3ccc(S(N)(=O)=O)cc3)ncc21", "values": [{"measurement": "Activity", "setting": "[1]", "value": 83, "unit": "%"}, {"measurement": "Activity", "setting": "[2]", "value": 100, "unit": "%"}, {"measurement": "Tmax", "setting": "[3]", "value": 3, "unit": "h"}, {"measurement": "Activity", "setting": "[4]", "value": 59, "unit": "%"}, {"measurement": "Activity", "setting": "[5]", "value": 95, "unit": "%"}, {"measurement": "IC50", "setting": "[6]", "value": 0.0796, "unit": "µM"}, {"measurement": "IC50", "setting": "[7]", "value": 1.5, "unit": "µM"}, {"measurement": "Activity", "setting": "[8]", "value": 15, "unit": "%"}, {"measurement": "Activity", "setting": "[9]", "value": 100, "unit": "%"}, {"measurement": "Activity", "setting": "[10]", "value": 91, "unit": "%"}, {"measurement": "Activity", "setting": "[11]", "value": 100, "unit": "%"}, {"measurement": "IC50", "setting": "[12]", "value": 0.134, "unit": "µM"}, {"measurement": "Activity", "setting": "[13]", "value": 56, "unit": "%"}, {"measurement": "Activity", "setting": "[14]", "value": 100, "unit": "%"}, {"measurement": "Activity", "setting": "[15]", "value": 79, "unit": "%"}, {"measurement": "Activity", "setting": "[16]", "value": 78, "unit": "%"}, {"measurement": "Activity", "setting": "[17]", "value": 96, "unit": "%"}, {"measurement": "Activity", "setting": "[18]", "value": 100, "unit": "%"}, {"measurement": "Activity", "setting": "[19]", "value": 100, "unit": "%"}, {"measurement": "IC50", "setting": "[20]", "value": 0.0384, "unit": "µM"}, {"measurement": "Activity", "setting": "[21]", "value": 50, "unit": "%"}, {"measurement": "Activity", "setting": "[22]", "value": 100, "unit": "%"}, {"measurement": "Kd", "setting": "[23]", "value": 0.014, "unit": "µM"}, {"measurement": "IC50", "setting": "[24]", "value": 0.0415, "unit": "µM"}]}]}
